Reference: ChEMBL document CHEMBL2331109, “Inhibitors of human immunodeficiency virus type 1 (HIV-1) attachment. 12. Structure-activity relationships associated with 4-fluoro-6-azaindole derivatives leading to the identification of 1-(4-benzoylpiperazin-1-yl)-2-(4-fluoro-7-[1,2,3]triazol-1-yl-1h-pyrrolo[2,3-c]pyridin-3-yl)ethane-1,2-dione …” (J Med Chem, 2013)
Values after ≈ are worked out from the molar mass of the structure shown.

Tests used:
[1] = Aqueous solubility of the compound; type: physicochemical; settings: buffer
[2] = Drug absorption in human colon at 200 mg, po measured between 12 to 96 hrs; type: ADME, organism-based; settings: in vivo
Outline: (§1)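 Healthy subjects given 200 mg as a spray-dried capsule, fasted, with plasma sampled 0–96 h. Bioavailability is relative to a 20 mg oral solution, based on dose-normalized AUC(INF).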

[3] = Oral bioavailability in human at 200 mg administered as capsule formulation; type: ADME, organism-based; settings: in vivo; outline: as §1
Plasma = experiment: Plasma concentration in human at 20 mg, po administered as solution measured after 16 hrs; type: ADME, organism-based; settings: in vivo, BLD = below limit of detection
[4] = Half life in human at 20 mg, po administered as solution measured between 2 and 12 hrs post-dosing; type: ADME, organism-based; settings: in vivo
[5] = Cmax in rat at 5 mg/kg, po; type: ADME, organism-based; parameters: dose 5 mg/kg, route oral; settings: in vivo
[6] = (§2) AUC in rat at 5 mg/kg, po at 24 hrs; type: ADME, organism-based, Plasma; parameters: time < 24 hr, dose 5 mg/kg, route oral; settings: plasma
[7] = (§3) Oral bioavailability in rat at 5 mg/kg; type: ADME, organism-based; settings: in vivo
[8] = Clearance in human liver microsomes; type: ADME, Microsome; settings: read-out: CLH
[9] = Volume of distribution at steady state in iv dosed rat; type: ADME, organism-based; settings: in vivo, read-out: Vdss
Outline: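 Rats dosed intravenously in PEG 400/ethanol (90:10 v/v); steady-state volume of distribution taken from the iv plasma profile.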

Rattus norvegicus [10] = experiment: as §2; type: ADME, organism-based, Plasma; parameters: time < 24 hr, dose 5 mg/kg, route oral; settings: in vivo, 24 h
Rattus norvegicus [11] = experiment: as §3; type: ADME, organism-based; settings: in vivo
[12] = Clearance in iv dosed rat; type: ADME, organism-based; settings: in vivo

Row | SMILES | Cmax [5] [nM] | CLint scaled [8] [mL/min/kg] | Vd [9] [L/kg] | AUC (Rattus norvegicus [10]) [µM·h] | F (Rattus norvegicus [11]) [%] | further results
1 | O=C(C(=O)N1CCN(C(=O)c2ccccc2)CC1)c1c[nH]c2c(-n3ccnn3)ncc(F)c12 | 9480 | < 21 | – | – | – | solubility [1]: 7 µg/mL (≈ 15.6 µM); Drug absorption [2]: Active; bioavailability [3]: 30%; Cp (Plasma): BLD; half-life [4]: 1.4 h; AUC at 24 h [6]: 86 µM·h; bioavailability [7]: 64%
2 | Cc1ccn(-c2ncc(F)c3c(C(=O)C(=O)N4CCN(C(=O)c5ccccc5)CC4)c[nH]c23)n1 | 498 | < 21 | 0.6 | 2.1 | 61 | –
3 | NC(=O)c1ncc(F)c2c(C(=O)C(=O)N3CCN(C(=O)c4ccccc4)CC3)c[nH]c12 | 603 | < 21 | 1.4 | 2.6 | 68 | –
4 | Cc1ncn(-c2ncc(F)c3c(C(=O)C(=O)N4CCN(C(=O)c5ccccc5)CC4)c[nH]c23)n1 | – | < 21 | 0.18 | 160 | 77 | –
5 | O=C(C(=O)N1CCN(C(=O)c2ccccc2)CC1)c1c[nH]c2c(-c3cnco3)ncc(F)c12 | 1290 | < 21 | 0.14 | – | – | clearance [12]: 1.4 mL/min/kg; AUC at 24 h [6]: 12 µM·h; bioavailability [7]: 20%
6 | O=C(C(=O)N1CCN(C(=O)c2ccccc2)CC1)c1c[nH]c2c(-n3cncn3)ncc(F)c12 | 8760 | < 21 | 0.26 | – | 95 | –
7 | CNC(=O)c1ncc(F)c2c(C(=O)C(=O)N3CCN(C(=O)c4ccccc4)CC3)c[nH]c12 | 326 | < 21 | 0.74 | 1.5 | 63 | –
8 | COc1ncc(OC)c2c(C(=O)C(=O)N3CCN(C(=O)c4ccccc4)CC3)c[nH]c12 | 1890 | – | 1.1 | – | – | AUC at 24 h [6]: 6.3 µM·h

Continued, in another order:

Row | Cmax [5] [nM] | CLint scaled [8] [mL/min/kg] | Vd [9] [L/kg] | AUC (Rattus norvegicus [10]) [µM·h] | F (Rattus norvegicus [11]) [%] | SMILES | further results
9 | – | ≤ 29 | – | – | – | CNC(=O)c1cc(-c2ncc(F)c3c(C(=O)C(=O)N4CCN(C(=O)c5ccccc5)CC4)c[nH]c23)n[nH]1 | –
10 | – | ≤ 29 | – | – | – | O=C(C(=O)N1CCN(C(=O)c2ccccc2)CC1)c1c[nH]c2c(-c3cnccn3)ncc(F)c12 | –
11 | – | ≤ 29 | – | – | – | NC(=O)c1cc(-c2ncc(F)c3c(C(=O)C(=O)N4CCN(C(=O)c5ccccc5)CC4)c[nH]c23)n[nH]1 | –
12 | – | < 21 | – | – | – | CN(C)C(=O)c1cc(-c2ncc(F)c3c(C(=O)C(=O)N4CCN(C(=O)c5ccccc5)CC4)c[nH]c23)n[nH]1 | –
13 | – | > 29 | – | – | – | O=C(NCCN1CCOCC1)c1cc(-c2ncc(F)c3c(C(=O)C(=O)N4CCN(C(=O)c5ccccc5)CC4)c[nH]c23)n[nH]1 | –
14 | 1400 | < 21 | 0.25 | 12.5 | 33 | O=C(C(=O)N1CCN(C(=O)c2ccccc2)CC1)c1c[nH]c2c(-c3cc[nH]n3)ncc(F)c12 | –
